In ChEMBL document CHEMBL1926569, “Novel (E)-1-(4-methyl-2-(alkylamino)thiazol-5-yl)-3-arylprop-2-en-1-ones as potent antimicrobial agents” (2011):
≈ marks a conversion by molar mass, not a printed value.

Assays:
Aspergillus niger [1] = assay: Antifungal activity against Aspergillus niger ATCC 6275 after 72 hrs by serial dilution technique; assay type: functional; conditions: ATCC 6275, 72 h
Procedure, shortened: (§1)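 Modified microdilution in 96-well plates. Fungi were kept on malt agar at 4 °C. Spores were washed off in sterile 0.85% saline with 0.1% Tween 80. Compounds were dissolved at 1 mg/ml in 5% DMSO with 0.1% Tween 80 and added to malt broth with inoculum. Plates were shaken at 160 rpm for 72 h at 28 °C. Duplicate, repeated three times.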

Escherichia coli [2] = assay: Antibacterial activity against Escherichia coli ATCC 35210 after 24 hrs by microdilution method; assay type: functional; conditions: ATCC 35210, 24 h
Procedure, shortened: (§2)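 Broth microdilution in 96-well plates. Bacterial suspensions were adjusted in sterile saline to 1.0 × 10⁵ CFU/ml, prepared daily and kept at 4 °C. Compound was added to LB broth with 1.0 × 10⁴ CFU per well and shaken at 160 rpm for 24 h at […] (so in the source). MIC is the lowest concentration with no visible growth under a binocular microscope. OD655 was also read. Duplicate, repeated three times.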

Candida albicans [3] = assay: Ratio of ketoconazole to compound for Candida albicans isolated from human; assay type: functional
Penicillium ochrochloron [4] = assay: Ratio of bifonazole to compound for Penicillium ochrochloron ATCC 9112; assay type: functional
Aspergillus ochraceus [5] = assay: Ratio of ketoconazole to compound for Aspergillus ochraceus ATCC 12066; assay type: functional
Pseudomonas aeruginosa [6] = assay: Antibacterial activity against Pseudomonas aeruginosa ATCC 27853 incubated for 24 hrs followed by serial sub-cultivation for 24 hrs by microdilution; assay type: functional; conditions: ATCC 27853, 24 h
Procedure, shortened: (§3)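 MBC: after the 24 h LB broth microdilution (1.0 × 10⁴ CFU per well, 160 rpm), wells were serially sub-cultured into fresh broth plates and incubated a further 24 h. MBC is the lowest concentration with no visible growth, taken as 99.5% killing of the original inoculum. Duplicate, repeated three times.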

Aspergillus niger [7] = assay: Antifungal activity against Aspergillus niger ATCC 6275 incubated for 72 hrs followed by serial sub-cultivation for 72 hrs by serial dilution technique; assay type: functional; conditions: ATCC 6275, 72 h
Procedure, shortened: (§4)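 MFC: material from 72 h malt broth microdilution wells was serially sub-cultured into fresh broth plates and incubated a further 72 h at 28 °C. Fungicidal concentration is taken from growth after sub-culture. Duplicate, repeated three times.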

Penicillium ochrochloron [8] = assay: Antifungal activity against Penicillium ochrochloron ATCC 9112 incubated for 72 hrs followed by serial sub-cultivation for 72 hrs by serial dilution technique; assay type: functional; conditions: ATCC 9112, 72 h; procedure, shortened: as §4
Candida albicans [9] = assay: Antifungal activity against Candida albicans isolated from human after 72 hrs by serial dilution technique; assay type: functional; procedure, shortened: as §1
Pseudomonas aeruginosa [10] = assay: Ratio of ampicillin MIC to compound MIC for Pseudomonas aeruginosa ATCC 27853; assay type: functional
Aspergillus fumigatus [11] = assay: Antifungal activity against Aspergillus fumigatus isolated from human incubated for 72 hrs followed by serial sub-cultivation for 72 hrs by serial dilution technique; assay type: functional; procedure, shortened: as §4
Aspergillus ochraceus [12] = assay: Ratio of bifonazole to compound for Aspergillus ochraceus ATCC 12066; assay type: functional
Aspergillus fumigatus [13] = assay: Ratio of ketoconazole to compound for Aspergillus fumigatus isolated from human; assay type: functional
Enterococcus faecalis [14] = assay: Antibacterial activity against Enterococcus faecalis isolated from human incubated for 24 hrs followed by serial sub-cultivation for 24 hrs by microdilution; assay type: functional; procedure, shortened: as §3
Staphylococcus aureus [15] = assay: Antibacterial activity against Staphylococcus aureus ATCC 6538 after 24 hrs by microdilution method; assay type: functional; conditions: ATCC 6538, 24 h; procedure, shortened: as §2
Aspergillus flavus [16] = assay: Antifungal activity against Aspergillus flavus ATCC 9643 incubated for 72 hrs followed by serial sub-cultivation for 72 hrs by serial dilution technique; assay type: functional; conditions: ATCC 9643, 72 h; procedure, shortened: as §4
Bacillus cereus [17] = assay: Antibacterial activity against clinical isolate of Bacillus cereus after 24 hrs by microdilution method; assay type: functional; procedure, shortened: as §2
Trichoderma viride [18] = assay: Antifungal activity against Trichoderma viride IAM 5061 incubated for 72 hrs followed by serial sub-cultivation for 72 hrs by serial dilution technique; assay type: functional; conditions: IAM 5061, 72 h; procedure, shortened: as §4
Salmonella typhimurium [19] = assay: Antibacterial activity against Salmonella Typhimurium ATCC 13311 after 24 hrs by microdilution method; assay type: functional, Salmonella enterica subsp. enterica serovar Typhimurium; conditions: Salmonella enterica, ATCC 13311, 24 h; procedure, shortened: as §2
Pseudomonas aeruginosa [20] = assay: Antibacterial activity against Pseudomonas aeruginosa ATCC 27853 after 24 hrs by microdilution method; assay type: functional; conditions: ATCC 27853, 24 h; procedure, shortened: as §2
Aspergillus ochraceus [21] = assay: Antifungal activity against Aspergillus ochraceus ATCC 12066 incubated for 72 hrs followed by serial sub-cultivation for 72 hrs by serial dilution technique; assay type: functional; conditions: ATCC 12066, 72 h; procedure, shortened: as §4
Talaromyces funiculosus [22] = assay: Antifungal activity against Penicillium funiculosum ATCC 36839 incubated for 72 hrs followed by serial sub-cultivation for 72 hrs by serial dilution technique; assay type: functional; conditions: ATCC 36839, 72 h; procedure, shortened: as §4
Talaromyces funiculosus [23] = assay: Antifungal activity against Penicillium funiculosum ATCC 36839 after 72 hrs by serial dilution technique; assay type: functional; conditions: ATCC 36839, 72 h; procedure, shortened: as §1
Listeria monocytogenes [24] = assay: Antibacterial activity against Listeria monocytogenes NCTC 7973 after 24 hrs by microdilution method; assay type: functional; conditions: NCTC 7973, 24 h; procedure, shortened: as §2
Escherichia coli [25] = assay: Antibacterial activity against Escherichia coli ATCC 35210 incubated for 24 hrs followed by serial sub-cultivation for 24 hrs by microdilution; assay type: functional; conditions: ATCC 35210, 24 h; procedure, shortened: as §3
Aspergillus flavus [26] = assay: Antifungal activity against Aspergillus flavus ATCC 9643 after 72 hrs by serial dilution technique; assay type: functional; conditions: ATCC 9643, 72 h; procedure, shortened: as §1
Trichoderma viride [27] = assay: Ratio of bifonazole to compound for Trichoderma viride IAM 5061; assay type: functional
Trichoderma viride [28] = assay: Antifungal activity against Trichoderma viride IAM 5061 after 72 hrs by serial dilution technique; assay type: functional; conditions: IAM 5061, 72 h; procedure, shortened: as §1
Aspergillus niger [29] = assay: Ratio of bifonazole to compound for Aspergillus niger ATCC 6275; assay type: functional
Talaromyces funiculosus [30] = assay: Ratio of bifonazole to compound for Penicillium funiculosum ATCC 36839; assay type: functional
Micrococcus flavus [31] = assay: Antibacterial activity against Micrococcus flavus ATCC 10240 incubated for 24 hrs followed by serial sub-cultivation for 24 hrs by microdilution; assay type: functional; conditions: ATCC 10240, 24 h; procedure, shortened: as §3
Penicillium ochrochloron [32] = assay: Ratio of ketoconazole to compound for Penicillium ochrochloron ATCC 9112; assay type: functional
Aspergillus ochraceus [33] = assay: Antifungal activity against Aspergillus ochraceus ATCC 12066 after 72 hrs by serial dilution technique; assay type: functional; conditions: ATCC 12066, 72 h; procedure, shortened: as §1
Micrococcus flavus [34] = assay: Antibacterial activity against Micrococcus flavus ATCC 10240 after 24 hrs by microdilution method; assay type: functional; conditions: ATCC 10240, 24 h; procedure, shortened: as §2
Salmonella typhimurium [35] = assay: Antibacterial activity against Salmonella Typhimurium ATCC 13311 incubated for 24 hrs followed by serial sub-cultivation for 24 hrs by microdilution; assay type: functional, Salmonella enterica subsp. enterica serovar Typhimurium; conditions: Salmonella enterica, ATCC 13311, 24 h; procedure, shortened: as §3
Bacillus cereus [36] = assay: Antibacterial activity against clinical isolate of Bacillus cereus incubated for 24 hrs followed by serial sub-cultivation for 24 hrs by microdilution; assay type: functional; procedure, shortened: as §3
Listeria monocytogenes [37] = assay: Antibacterial activity against Listeria monocytogenes NCTC 7973 incubated for 24 hrs followed by serial sub-cultivation for 24 hrs by microdilution; assay type: functional; conditions: NCTC 7973, 24 h; procedure, shortened: as §3
Penicillium ochrochloron [38] = assay: Antifungal activity against Penicillium ochrochloron ATCC 9112 after 72 hrs by serial dilution technique; assay type: functional; conditions: ATCC 9112, 72 h; procedure, shortened: as §1
Aspergillus ochraceus [39] = assay: Antifungal activity against Aspergillus ochraceus after 72 hrs by serial dilution technique
Enterococcus faecalis [40] = assay: Antibacterial activity against Enterococcus faecalis isolated from human after 24 hrs by microdilution method; assay type: functional; procedure, shortened: as §2
Candida albicans [41] = assay: Antifungal activity against Candida albicans isolated from human incubated for 72 hrs followed by serial sub-cultivation for 72 hrs by serial dilution technique; assay type: functional; procedure, shortened: as §4
Staphylococcus aureus [42] = assay: Antibacterial activity against Staphylococcus aureus ATCC 6538 incubated for 24 hrs followed by serial sub-cultivation for 24 hrs by microdilution method; assay type: functional; conditions: ATCC 6538, 24 h; procedure, shortened: as §3
Candida albicans [43] = assay: Ratio of bifonazole to compound for Candida albicans isolated from human; assay type: functional

With `CCNc1nc(C)c(C(=O)/C=C/c2ccccc2)s1` the MIC (Aspergillus niger [1]) was 55.1 µM (≈ 15 µg/mL), the MIC (Escherichia coli [2]) was 73.5 µM (≈ 20 µg/mL) and the Ratio (Candida albicans [3]) was 10. It also gave a Ratio (Penicillium ochrochloron [4]) of 10, a Ratio (Aspergillus ochraceus [5]) of 10 and an MBC (Pseudomonas aeruginosa [6]) of 73.5 µM (≈ 20 µg/mL). It also gave an MFC (Aspergillus niger [7]) of 73.5 µM (≈ 20 µg/mL), an MFC (Penicillium ochrochloron [8]) of 73.5 µM (≈ 20 µg/mL) and an MIC (Candida albicans [9]) of 36.8 µM (≈ 10 µg/mL). It also gave a Ratio (Pseudomonas aeruginosa [10]) of 10, an MFC (Aspergillus fumigatus [11]) of 73.5 µM (≈ 20 µg/mL) and a Ratio (Aspergillus ochraceus [12]) of 10. The Ratio (Aspergillus fumigatus [13]) was 10, the MBC (Enterococcus faecalis [14]) was 73.5 µM (≈ 20 µg/mL) and the MIC (Staphylococcus aureus [15]) was 73.5 µM (≈ 20 µg/mL). The MFC (Aspergillus flavus [16]) was 91.9 µM (≈ 25 µg/mL), the MIC (Bacillus cereus [17]) was 73.5 µM (≈ 20 µg/mL) and the MFC (Trichoderma viride [18]) was 73.5 µM (≈ 20 µg/mL). It also gave an MIC (Salmonella typhimurium [19]) of 36.8 µM (≈ 10 µg/mL), an MIC (Pseudomonas aeruginosa [20]) of 73.5 µM (≈ 20 µg/mL) and an MFC (Aspergillus ochraceus [21]) of 91.9 µM (≈ 25 µg/mL). It also gave an MFC (Talaromyces funiculosus [22]) of 73.5 µM (≈ 20 µg/mL), an MIC (Talaromyces funiculosus [23]) of 36.8 µM (≈ 10 µg/mL) and an MIC (Listeria monocytogenes [24]) of 110 µM (≈ 30 µg/mL). For the same compound, the MBC (Escherichia coli [25]) was 110 µM (≈ 30 µg/mL), the MIC (Aspergillus flavus [26]) was 73.5 µM (≈ 20 µg/mL) and the Ratio (Trichoderma viride [27]) was 10. The MIC (Trichoderma viride [28]) was 36.8 µM (≈ 10 µg/mL), the Ratio (Aspergillus niger [29]) was 10 and the Ratio (Talaromyces funiculosus [30]) was 10. For the same compound, the MBC (Micrococcus flavus [31]) was 110 µM (≈ 30 µg/mL), the Ratio (Penicillium ochrochloron [32]) was 10 and the MIC (Aspergillus ochraceus [33]) was 73.5 µM (≈ 20 µg/mL). For the same compound, the MIC (Micrococcus flavus [34]) was 91.9 µM (≈ 25 µg/mL), the MBC (Salmonella typhimurium [35]) was 91.9 µM (≈ 25 µg/mL) and the MBC (Bacillus cereus [36]) was 73.5 µM (≈ 20 µg/mL). For the same compound, the MBC (Listeria monocytogenes [37]) was 110 µM (≈ 30 µg/mL), the MIC (Penicillium ochrochloron [38]) was 36.8 µM (≈ 10 µg/mL) and the MIC (Aspergillus ochraceus [39]) was 36.8 µM (≈ 10 µg/mL). It also gave an MIC (Enterococcus faecalis [40]) of 55.1 µM (≈ 15 µg/mL), an MFC (Candida albicans [41]) of 73.5 µM (≈ 20 µg/mL) and an MBC (Staphylococcus aureus [42]) of 110 µM (≈ 30 µg/mL). It also gave a Ratio (Candida albicans [43]) of 10.
